Experimental findings from ChEMBL document CHEMBL1149314, “Synthesis of AZT 5'-triphosphate mimics and their inhibitory effects on HIV-1 reverse transcriptase” (J Med Chem, 2004) are described below.

Bounds are passed on as bounds.

The nature of data set [1]: Stability in CEM cell extract. The format is ADME. The following applies: human, CEM (CCRF-CEM) cell extract. The method, boiled down:
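Clarified lysate of CEM cells (10^7 cells per 100 µL Tris/glycerol/Triton buffer, freeze-thaw lysed) at 50% v/v, with 500 µM nucleotide mimic in 50 mM Tris-HCl pH 7.4 and 0.1 mM MgCl2, at 37 °C. Samples were taken from 0 to 48 h into cold methanol, dried and analysed by ion-pair reverse-phase HPLC. Half-life came from remaining parent, given as >48 h if over 50% remained intact; unmodified NTPs were controls.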

Data set [2] in a line: Inhibition of HIV1 reverse transcriptase. Further details: species or system Human immunodeficiency virus 1. The method, boiled down: (§1)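 HIV reverse transcriptase (type B, 66 kDa subunit) at 2 nM with 1 µg/mL primed poly(A) RNA and 5 µM dTTP, in 50 mM Tris-HCl pH 8.1, 6.5 mM MgCl2, 100 mM NaCl and 10 mM DTT. Compounds were tested up to 500 µM final. Reactions were started with enzyme, run 10 min at 37 °C and stopped with EDTA. DNA was read by PicoGreen fluorescence (ex 480/em 538 nm), with no-enzyme or no-dTTP blanks. Percent inhibition was blank-corrected; Ki came from titration fitted to a competitive model.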

Data set [3] in a line: (§2) Stability in fetal calf serum at 500 uM at 37 degC. The format is ADME, cell-free, Bos taurus. The following applies: cattle, fetal calf serum. The method, boiled down: (§3)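 Fetal calf serum at 10% v/v final, with 500 µM nucleotide mimic in 50 mM Tris-HCl pH 7.4 and 0.1 mM MgCl2, at 37 °C. Timed aliquots were quenched in cold methanol, extracted, dried and run on ion-pair reverse-phase HPLC. Half-life came from remaining parent through 48 h, given as >48 h if over 50% remained; unmodified nucleoside triphosphates were positive controls.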

Data set [4] concerns Human immunodeficiency virus 1. Briefly: Inhibition of HIV1 reverse transcriptase at 0.5 uM. The method, boiled down: as §1
The next data set deals with Serum. The description is as §2. The following applies: cattle, serum, 500 µM. In kind it is ADME, cell-free, Bos taurus. The procedure, abridged:
as §3

By half-life is commonly meant the time in which the quantity being followed falls by half. As usually defined, the Ki is the dissociation constant of the complex between target and ligand, obtained from inhibition or displacement. A higher Ki goes with lower affinity. `BP(=O)(OC[C@@H]1O[C@H](n2cc(C)c(=O)[nH]c2=O)C[C@H]1N=[N+]=[N-])OP(=O)(O)C(F)(F)P(=O)(O)O` (single isomer, unassigned; diastereomer I): the half-life in data set [1] was above 48 h. In data set [2], this molecule yielded a Ki of 9.5 nM. In addition, the half-life at 500 µM in data set [3] is above 48 h.

As for `Cc1cn([C@H]2C[C@H](N=[N+]=[N-])[C@@H](COP(=O)(O)OP(=O)(O)OP(=O)(O)O)O2)c(=O)[nH]c1=O` [ZIDOVUDINE TRIPHOSPHATE], the affinity in data set [2], expressed as Ki, was 8.4 nM. Besides, the half-life at 500 µM in data set [3] was 2 h. What is called inhibition is how much of the control response was suppressed. Read a low inhibition as a response near the control. In turn, `Cc1cn([C@@H]2C[C@@H](N=[N+]=[N-])[C@H](COP(=O)(O)OP(=O)(O)C(F)(F)P(=O)(O)N=[N+]=[N-])O2)c(=O)[nH]c1=O` came in with an inhibition in data set [4] of 24%.

The molecule `Cc1cn([C@@H]2C[C@@H](N=[N+]=[N-])[C@H](COP(=O)(O)OP(=O)(O)C(F)(F)P(=O)(O)O)O2)c(=O)[nH]c1=O` showed an inhibition constant Ki in data set [2] of 41 nM. `BP(=O)(OC[C@@H]1O[C@H](n2cc(C)c(=O)[nH]c2=O)C[C@H]1N=[N+]=[N-])OP(=O)(O)C(F)(F)P(=O)(O)O` (single isomer, unassigned; diastereomer II) returned an inhibition constant (Ki) in data set [2] of 4560 nM.

In data set [3], `BP(=O)(OC[C@@H]1O[C@H](n2cc(C)c(=O)[nH]c2=O)C[C@H]1N=[N+]=[N-])OP(=O)(O)OP(=O)(O)O` (single isomer, unassigned; form 2) showed a half-life at 500 µM of 6 h. In data set [2], `Cc1cn([C@@H]2C[C@@H](N=[N+]=[N-])[C@H](COP(=O)(O)OP(=O)(O)C(F)(F)P(N)(=O)O)O2)c(=O)[nH]c1=O` came in with a Ki of 234 nM. In the case of `CNP(=O)(O)C(F)(F)P(=O)(O)OP(=O)(O)OC[C@@H]1O[C@H](n2cc(C)c(=O)[nH]c2=O)C[C@H]1N=[N+]=[N-]`, the Ki in data set [2] was found to be 124 nM. Still for that read-out and setting: the same measure for `Cc1cn([C@@H]2C[C@@H](N=[N+]=[N-])[C@H](COP(=O)(O)OP(=O)(O)C(F)(F)P(=O)(O)Oc3ccccc3)O2)c(=O)[nH]c1=O`: 303 nM; for `BP(=O)(OC[C@@H]1O[C@H](n2cc(C)c(=O)[nH]c2=O)C[C@H]1N=[N+]=[N-])OP(=O)(O)C(F)P(=O)(O)O` (single isomer, unassigned): 27 nM. `Nc1ncnc2c1ncn2[C@@H]1O[C@H](COP(=O)(O)OP(=O)(O)OP(=O)(O)O)[C@@H](O)[C@H]1O` [ADENOSINE TRIPHOSPHATE]: the half-life at 500 µM in data set [3] is 2 h.

As to `BP(=O)(OC[C@@H]1O[C@H](n2cc(C)c(=O)[nH]c2=O)C[C@H]1N=[N+]=[N-])OP(=O)(O)C(Cl)(Cl)P(=O)(O)O` (single isomer, unassigned; diastereomer II), in data set [1], the half-life was above 48 h. This molecule also came in with an inhibition constant Ki in data set [2] of 74 nM. This molecule also had a half-life at 500 µM in data set [3] above 48 h. Molecule `BP(=O)(OC[C@@H]1O[C@H](n2cc(C)c(=O)[nH]c2=O)C[C@H]1N=[N+]=[N-])OP(=O)(O)C(F)P(=O)(O)O` (single isomer, unassigned; diastereomer IV) came in with an inhibition in data set [4] of 49%. On to `BP(=O)(OC[C@@H]1O[C@H](n2cc(C)c(=O)[nH]c2=O)C[C@H]1N=[N+]=[N-])OP(=O)(O)OP(=O)(O)O` (single isomer, unassigned; form 1), for which the inhibition constant Ki in data set [2] was found to be 9.6 nM. Also, the t1/2 with Serum came out at 6 h.

In turn, `BP(=O)(OC[C@@H]1O[C@H](n2cc(C)c(=O)[nH]c2=O)C[C@H]1N=[N+]=[N-])OP(=O)(O)C(Cl)(Cl)P(=O)(O)O` (single isomer, unassigned) displayed an inhibitory constant (Ki) in data set [2] of 93 nM. For the same molecule, in the data set on Serum, the t1/2 was 45 h. The molecule `Cc1cn([C@@H]2C[C@@H](N=[N+]=[N-])[C@H](COP(=O)(O)OP(=O)(O)C(F)(F)P(=O)(O)Nc3ccccc3)O2)c(=O)[nH]c1=O` came in with a Ki in data set [2] of 254 nM. In the case of `COP(=O)(O)C(F)(F)P(=O)(O)OP(=O)(O)OC[C@@H]1O[C@H](n2cc(C)c(=O)[nH]c2=O)C[C@H]1N=[N+]=[N-]`, the Ki in data set [2] came to 597 nM.

For `CCNP(=O)(O)C(F)(F)P(=O)(O)OP(=O)(O)OC[C@@H]1O[C@H](n2cc(C)c(=O)[nH]c2=O)C[C@H]1N=[N+]=[N-]`, the affinity in data set [2], expressed as Ki, was 415 nM. With `Cc1cn([C@@H]2C[C@@H](N=[N+]=[N-])[C@H](COP(=O)(O)C(F)(F)P(=O)(O)OP(=O)(O)c3ccccc3)O2)c(=O)[nH]c1=O`, the inhibition in data set [4] stood at 11.5%.

On to `Cc1cn([C@@H]2C[C@@H](N=[N+]=[N-])[C@H](COP(=S)(S)OP(=O)(O)C(F)(F)P(=O)(O)O)O2)c(=O)[nH]c1=O` (stereo partly drawn), for which, in data set [4], the inhibition worked out at 19%. With `Cc1cn([C@H]2C[C@H](O)[C@@H](COP(=O)(O)OP(=O)(O)OP(=O)(O)O)O2)c(=O)[nH]c1=O` [DEOXYTHYMIDINE_TRIPHOSPHATE], the half-life at 500 µM in data set [3] is 2 h.
